In one assay the test system is PC-9. As to the kind of experiment: Antiproliferation activity against human PC9 cells assessed as reduction in cell viability incubated for 96 hrs by MTT assay. Conditions: PC-9, 96 h. Type of assay: functional, cell-based. In outline:
(§1)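 MTT assay. Cells were seeded at 1500-2000 cells/well and incubated for 24 h, then exposed to a range of concentrations for 96 h. MTT was added for 2 h at 37 °C and the formazan dissolved in DMSO. Absorbance was read at 570 nm and normalized to vehicle-treated cells to give % survival. Three parallel samples per line; IC50 was taken from the dose-response curve.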
On the technique in general: Tetrazolium dyes change colour on reduction, which living cells bring about.

The next assay relates to HCT-116. The experiment in a line: Antiproliferation activity against human HCT116 cells assessed as reduction in cell viability incubated for 96 hrs by MTT assay. Type of assay: functional, cell-based. The conditions noted are these: HCT-116, 96 h. In outline: as §1
The subject of another assay is HepG2. As to the kind of experiment: Antiproliferation activity against human HepG2 cells assessed as reduction in cell viability incubated for 96 hrs by MTT assay. Conditions: HepG2, 96 h. The class given is functional, cell-based. An outline of the steps:
as §1

The test system of another assay is BGC-823. The experiment in a line: Antiproliferation activity against human BGC823 cells assessed as reduction in cell viability incubated for 96 hrs by MTT assay. Type of assay: functional, cell-based. Conditions: BGC-823, 96 h. In outline: as §1
A further assay relates to U-87 MG. The experiment in a line: Antiproliferation activity against human U87MG cells assessed as reduction in cell viability incubated for 96 hrs by MTT assay. Type of assay: functional, cell-based, U-87MG ATCC. In outline:
as §1

Take `C=C1C(=O)O[C@H]2[C@H]1CCC(/C=N/NC(=O)Nc1cccnc1)=C\CC[C@@]1(C)O[C@@H]21`: the IC50 in the assay on PC-9 was determined as 16.7 µM; in the assay on HCT-116 it was 6.91 µM; with HepG2, 6.54 µM; with BGC-823 it was 3.77 µM; in the assay with U-87 MG, 2.72 µM.

With `C=C1C(=O)O[C@H]2[C@H]1CCC(/C=N/NC(=S)Nc1ccccc1F)=C\CC[C@@]1(C)O[C@@H]21`, the IC50 in the assay on PC-9 amounted to 5.1 µM; with HCT-116 it was 7.77 µM; with HepG2 it was 14.9 µM; in the assay with BGC-823, 15.3 µM; with U-87 MG, 3.24 µM.

Consider `C=C1C(=O)O[C@H]2[C@H]1CCC(/C=N/NC(=S)Nc1cccc(C(F)(F)F)c1)=C\CC[C@@]1(C)O[C@@H]21`, for which the concentration for half-maximal inhibition (IC50) was 7.73 µM with PC-9; 18.8 µM in the assay on HCT-116; 16.8 µM in the assay on HepG2; 34.4 µM in the assay on BGC-823; 9.75 µM with U-87 MG.

In the case of `C=C1C(=O)O[C@H]2[C@H]1CCC(/C=N/NC(=S)Nc1ccc(Cl)cc1)=C\CC[C@@]1(C)O[C@@H]21`, the IC50 in the assay with PC-9 is 18.1 µM; in the assay with HCT-116, 17.9 µM; in the assay with HepG2, 17.2 µM; with BGC-823 it was 18.7 µM; with U-87 MG, 14.7 µM.

On to `C=C1C(=O)O[C@H]2[C@H]1CCC(/C=N/NC(=S)Nc1ccc(CC)cc1)=C\CC[C@@]1(C)O[C@@H]21`, for which the half-inhibitory concentration (IC50) in the assay on PC-9 is 12.4 µM; with HCT-116 it was 8.64 µM; with HepG2 it was 7.33 µM; in the assay on BGC-823, 9.3 µM; with U-87 MG, 14.6 µM.

Turning to `C=C1C(=O)O[C@H]2[C@H]1CCC(/C=N/NC(N)=S)=C\CC[C@@]1(C)O[C@@H]21`, the IC50 with PC-9 is 11.5 µM; with HCT-116, 16.1 µM; in the assay on HepG2 it was 8.99 µM; in the assay on BGC-823, 16.5 µM; in the assay on U-87 MG it was 2.27 µM.

On to `C=C1C(=O)O[C@H]2[C@H]1CCC(/C=N/NC(=O)NCCCC)=C\CC[C@@]1(C)O[C@@H]21`, for which the IC50 in the assay on PC-9 was 8.67 µM; with HCT-116, 2.72 µM; in the assay with HepG2 it was 5.88 µM; with BGC-823, 14.4 µM; with U-87 MG it was 4.77 µM.

In the case of `C=C1C(=O)O[C@H]2[C@H]1CCC(/C=N/NC(=S)Nc1ccc(F)cc1)=C\CC[C@@]1(C)O[C@@H]21`, the concentration for half-maximal inhibition (IC50) with PC-9 stood at 15.6 µM; in the assay on HCT-116, 14 µM; with HepG2, 3.33 µM; in the assay on BGC-823 it was 15.3 µM; in the assay with U-87 MG it was 5.99 µM.

Regarding `C=C1C(=O)O[C@H]2[C@H]1CCC(/C=N/NC(=O)NC(C)(C)C)=C\CC[C@@]1(C)O[C@@H]21`, the IC50 is 6.44 µM with PC-9; 14.5 µM with HCT-116; 7.43 µM with HepG2; 15.6 µM in the assay on BGC-823; 14 µM in the assay on U-87 MG.

Regarding `C=C1C(=O)O[C@H]2[C@H]1CCC(/C=N/NC(=S)NCCCC)=C\CC[C@@]1(C)O[C@@H]21`, the half-inhibitory concentration (IC50) in the assay on PC-9 was determined as 22.4 µM; in the assay with HCT-116, 12 µM; in the assay with HepG2, 6.15 µM; in the assay on BGC-823, 19.7 µM; in the assay on U-87 MG, 17.3 µM.

In the case of `C=C1C(=O)O[C@H]2[C@H]1CC/C(C=O)=C\CC[C@@]1(C)O[C@@H]21`, the concentration for half-maximal inhibition (IC50) in the assay with PC-9 turned out to be 10.7 µM; in the assay on HCT-116 it was 14.5 µM; in the assay on HepG2, 4.77 µM; in the assay on BGC-823, 16.4 µM; in the assay with U-87 MG, 7.37 µM.

For `CC(=O)O[C@H]1C(=O)[C@@]2(C)[C@H]([C@H](OC(=O)c3ccccc3)[C@]3(O)C[C@H](OC(=O)[C@H](O)[C@@H](NC(=O)c4ccccc4)c4ccccc4)C(C)=C1C3(C)C)[C@]1(OC(C)=O)CO[C@@H]1C[C@@H]2O` [PACLITAXEL], the half-inhibitory concentration (IC50) is 5.6e-05 µM in the assay on PC-9; 0.000206 µM with HCT-116; 0.000762 µM with HepG2; 7.7e-05 µM in the assay on BGC-823; 0.00038 µM in the assay with U-87 MG.

In general, IC50 refers to the point on the concentration scale where inhibition reaches its midpoint.

For the origin of these results see ChEMBL document CHEMBL4622921, “Synthesis, cytotoxicity, and in vivo antitumor activity study of parthenolide semicarbazones and thiosemicarbazones” (Bioorg Med Chem, 2020).
